The source of these data is ChEMBL document CHEMBL3612019, “Revisiting 1,3,4-Oxadiazol-2-ones: Utilization in the Development of ABHD6 Inhibitors” (Bioorg Med Chem, 2015).

What is called IC50 is the concentration at which inhibition is half-maximal. For orientation: inhibition means how much of the control response was suppressed.

The structures appear in SMILES notation. Activity calls are given as the source filed them. The calls are words filed in the database; no cut-off is given here.

For experiment [1], the target named is T1, Monoglyceride lipase (Homo sapiens, UniProt Q99685).
T1 sequence (Q99685 whole entry): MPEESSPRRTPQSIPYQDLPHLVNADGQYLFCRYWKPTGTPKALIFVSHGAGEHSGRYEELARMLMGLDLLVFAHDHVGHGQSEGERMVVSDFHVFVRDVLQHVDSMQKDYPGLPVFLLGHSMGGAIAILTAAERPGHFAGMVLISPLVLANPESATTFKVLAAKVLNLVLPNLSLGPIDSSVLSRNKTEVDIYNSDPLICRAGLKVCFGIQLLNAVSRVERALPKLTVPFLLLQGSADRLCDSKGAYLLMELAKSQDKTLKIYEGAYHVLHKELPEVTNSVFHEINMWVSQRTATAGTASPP
The experiment in a line: Inhibition of human MAGL expressed in HEK293 cells pre-incubated for 10 mins before 2-AG substrate addition by HPLC method. Format: cell-based. As to conditions: read-out: IC50. Summed up:
(§1)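 Lysates of hMAGL-overexpressing HEK293 cells in 50 mM Tris–HCl pH 7.4 with 1 mM EDTA. After a 10 min preincubation with inhibitor or DMSO, 2-AG was added (final 50 µM) and incubated 10 min at 37 °C. The reaction was stopped and samples centrifuged. Arachidonic acid formation and 2-AG depletion were measured by HPLC. Replicates as for the FAAH assay.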

In experiment [2] the target is T2, Monoacylglycerol lipase ABHD6 (Mus musculus) (UniProt Q8R2Y0).
T2 sequence (whole entry): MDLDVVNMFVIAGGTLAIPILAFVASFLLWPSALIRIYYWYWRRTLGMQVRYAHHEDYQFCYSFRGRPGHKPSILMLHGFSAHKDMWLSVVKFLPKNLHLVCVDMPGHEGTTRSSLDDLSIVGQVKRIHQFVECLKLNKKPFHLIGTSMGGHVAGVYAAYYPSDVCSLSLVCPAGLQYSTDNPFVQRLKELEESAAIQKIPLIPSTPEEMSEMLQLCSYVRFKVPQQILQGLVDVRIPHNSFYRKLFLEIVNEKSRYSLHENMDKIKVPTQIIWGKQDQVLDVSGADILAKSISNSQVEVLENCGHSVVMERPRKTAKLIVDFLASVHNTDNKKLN
The experiment in a line: Inhibition of ABHD6 in mouse whole brain membranes at 1 uM incubated for 1 hr by TAMRA-FP probe based competitive activity-based protein profiling assay. In kind it is cell membranes. Particulars: Membrane. Summed up:
(§2)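 Competitive ABPP on mouse brain membranes (100 µg) treated 1 h with DMSO or inhibitor. TAMRA-FP labelling then ran 1 h at RT (final probe 2 µM). Reaction was quenched with gel loading buffer and proteins resolved by 10% SDS–PAGE for fluorescent band read-out. WWL70 located the ABHD6 band. Gels are representative of two experiments.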

Experiment [3] addresses T3, Monoglyceride lipase (Homo sapiens) (UniProt Q99685).
T3 sequence (whole entry): T1 sequence (Q99685 whole entry)
The experiment in a line: Inhibition of human MAGL expressed in HEK293 cells at 10 uM pre-incubated for 10 mins before 2-AG substrate addition by HPLC method. In kind it is cell-based. Summed up: as §1

Experiment [4] concerns the target T3, Monoglyceride lipase (Homo sapiens). The experiment in a line: Inhibition of human MAGL expressed in HEK293 cells at 20 uM pre-incubated for 10 mins before 2-AG substrate addition by HPLC method. In kind it is cell-based. Summed up:
as §1

In experiment [5] the target is T4, Lysophosphatidylserine lipase ABHD12 (Mus musculus) (UniProt Q99LR1).
T4 sequence (whole entry): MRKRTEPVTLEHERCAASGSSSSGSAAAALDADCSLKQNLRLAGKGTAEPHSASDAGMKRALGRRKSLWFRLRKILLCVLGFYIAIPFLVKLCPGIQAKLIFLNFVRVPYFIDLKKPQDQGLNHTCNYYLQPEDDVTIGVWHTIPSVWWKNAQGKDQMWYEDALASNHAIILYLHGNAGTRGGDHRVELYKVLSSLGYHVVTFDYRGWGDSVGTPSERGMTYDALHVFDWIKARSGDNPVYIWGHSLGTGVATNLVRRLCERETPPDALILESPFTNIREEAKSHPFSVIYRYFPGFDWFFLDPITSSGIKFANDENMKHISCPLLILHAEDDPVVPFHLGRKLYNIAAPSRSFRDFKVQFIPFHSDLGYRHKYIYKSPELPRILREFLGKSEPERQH
The experiment in a line: Inhibition of ABHD12 in mouse whole brain membranes at 32.5 uM incubated for 1 hr by TAMRA-FP probe based competitive activity-based protein profiling assay. Format: cell membranes. Particulars: Membrane. The essentials:
as §2

The target of experiment [6] is Cannabinoid receptor 1 (Rattus norvegicus) (UniProt P20272). The experiment in a line: Agonist activity at CB1R in rat cerebellar membranes at 10 uM by [35S]GTPgammaS binding assay. In kind it is functional, cell membranes. Particulars: Cerebellum, Membrane. Summed up:
(§3)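 Rat cerebellar membranes, [35S]GTPγS binding. Agonist activity is read as % of basal binding. Antagonist activity is read as % of the HU210-evoked response. Compound tested at 10 µM. Values are mean (range), n = 2.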
Background: GTPγS resists hydrolysis and so accumulates on activated G proteins.

The target is the same in experiment [7]. The experiment in a line: Antagonist activity at CB1R in rat cerebellar membranes assessed as inhibition of HU210-induced response at 10 uM by [35S]GTPgammaS binding assay. Format: functional, cell membranes. As to conditions: Cerebellum, Membrane. Summed up: as §3
In experiment [8] the target is T5, Monoacylglycerol lipase ABHD6 (Homo sapiens, UniProt Q9BV23).
T5 sequence (Q9BV23 whole entry): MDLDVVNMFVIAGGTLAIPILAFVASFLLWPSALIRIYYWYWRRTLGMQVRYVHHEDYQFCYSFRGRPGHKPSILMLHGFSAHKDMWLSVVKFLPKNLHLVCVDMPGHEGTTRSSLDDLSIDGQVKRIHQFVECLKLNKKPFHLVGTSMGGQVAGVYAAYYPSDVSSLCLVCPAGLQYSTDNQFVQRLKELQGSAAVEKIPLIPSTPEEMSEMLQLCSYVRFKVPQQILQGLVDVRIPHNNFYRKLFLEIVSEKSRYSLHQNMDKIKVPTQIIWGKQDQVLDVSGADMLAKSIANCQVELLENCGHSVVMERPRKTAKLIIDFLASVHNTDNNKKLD
The experiment in a line: Inhibition of human ABHD6 expressed in HEK293 cells at 1 uM pre-incubated for 10 mins before 2-AG substrate addition followed by rapid 40 fold compound dilution measured after 10 mins by HPLC method. In kind it is cell-based.

The target in experiment [9] is T5, Monoacylglycerol lipase ABHD6. The experiment in a line: Inhibition of human ABHD6 expressed in HEK293 cells at 1 uM pre-incubated for 10 mins before 2-AG substrate addition followed by rapid 40 fold compound dilution measured after 90 mins by HPLC method. Format: cell-based.
Experiment [10] addresses T6, Monoacylglycerol lipase ABHD6 (Homo sapiens) (UniProt Q9BV23).
T6 sequence (whole entry): T5 sequence (Q9BV23 whole entry)
As to conditions: HEK293, 1 uM.

Chain of Cannabinoid receptor 1 (Rattus norvegicus) (P20272 whole entry): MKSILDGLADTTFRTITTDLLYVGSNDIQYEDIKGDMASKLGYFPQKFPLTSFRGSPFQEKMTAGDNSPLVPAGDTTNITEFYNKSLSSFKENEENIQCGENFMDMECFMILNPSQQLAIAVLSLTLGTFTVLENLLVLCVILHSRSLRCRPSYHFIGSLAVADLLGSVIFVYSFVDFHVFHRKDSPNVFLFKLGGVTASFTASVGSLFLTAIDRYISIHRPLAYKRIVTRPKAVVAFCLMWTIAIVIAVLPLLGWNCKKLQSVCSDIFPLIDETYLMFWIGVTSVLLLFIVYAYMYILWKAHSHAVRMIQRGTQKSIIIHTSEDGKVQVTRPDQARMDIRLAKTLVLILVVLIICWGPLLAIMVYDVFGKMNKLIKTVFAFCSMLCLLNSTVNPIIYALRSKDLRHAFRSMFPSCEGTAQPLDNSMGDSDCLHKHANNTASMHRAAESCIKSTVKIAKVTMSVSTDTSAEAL

Regarding `Nc1cccc(Cn2nc(Oc3ccccc3)oc2=O)c1`, in experiment [1], the IC50 stood at 7.94 µM. In experiment [2], the inhibition result was “Active”.
For the compound `COc1nn(Cc2cccc(N)c2)c(=O)o1`, the values for the inhibition in experiment [3] and in experiment [4] were 21% and 33%, respectively. The inhibition entry in [5] and in [10] was “Active” in each case. Further, the Activity in [6] was 96%. Further, the % of HU210 response in [7] was 104%. For the same compound, the IC50 was 4.07 µM in [8] and 3.31 µM in experiment [9].
